Screening data from PubChem.
STAT1 act: activators of IFN-gamma induced STAT1 signaling; NIH 3T3 STAT1-luciferase reporter, luminescence; 100% = IFN-gamma alone, no compound; activation (% of control), % at 5.5 µM; 200,000 compounds, 2.6% hits;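 active means activation above the screen-wide mean activation plus 3 SD, cut at about 130% in these data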;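 further: raw ratio to IFN-gamma control signal so 100% means no change and 0% no light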
STAT3 act: STAT3 signaling activation | 190,000 compounds, 0.91% hits | AID 871 | activation (% of control), % at 5.6 µM | U3A cells, IL-6 STAT3-luciferase reporter, luminescence; 100% = signal with IL-6 EC80 alone;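 active means activation above the screen-wide mean of compound activation plus 3 SD, cut at about 130% in these data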;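 further: 0% = background luminescence of wells with medium and substrate only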
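Test system: human U3A cells carrying STAT3-luciferase construct; control set: IL-6-only wells as 100% reference; timing: compound pre-incubation 1 h before IL-6, then 6 h stimulation at 37 °C; also added: IL-6 stimulus at 33 ng/mL final; evaluation: % activation versus median of IL-6-stimulated wells; detection: reporter luminescence signal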
NF-kB neuron act: NF-kB expression increase, human neuronal cells. NF-kB reporter expression; hits give high values. fold change at 12.5 µM. 190,000 compounds, 1.6% hits; in the data active means fold change above about 3.3
STAT3 blocker: STAT3 signaling inhibition | U3A cells, IL-6 STAT3-luciferase reporter, luminescence; host cell line lacks STAT1 | inhibition, % at 5.5 µM | 190,000 compounds, 0.89% hits;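 active means inhibition above the mean inhibition across all screened compounds plus 3 SD, cut at about 44% in these data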;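 further: 0% = DMSO only wells and 100% = 100 µM nifuroxazide control wells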
APP 5'UTR act: activates APP 5'UTR luciferase reporter; SH-SY5Y APP 5'UTR luciferase reporter, luminescence; zero percent = DMSO vehicle wells; activation, % at 2 µM; 190,000 compounds, 1% hits;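 active means activation above a set limit, based on mean plus 3 SD of controls, cut at about 140% in these data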
STAT1 inh: STAT1 signaling inhibition; NIH 3T3 STAT1-luciferase reporter, IFN-gamma, luminescence; inhibition, % at 5.5 µM; 200,000 compounds, 0.35% hits; AID 920;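 active means inhibition above a set limit, the mean inhibition across all tested compounds plus 3 SD, cut at about 34% in these data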;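 further: 0% = IFN-gamma with DMSO and 100% = IFN-gamma with 300 µM nifuroxazide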
STAT1 act conf: STAT1 activation, confirmation assay; shares compounds with STAT1 act; NIH 3T3 STAT1-luciferase reporter, IFN-gamma potentiation, luminescence; 100% = IFN-gamma EC80 alone, no compound; activation (% of control), % at 5.7 µM; 1,200 compounds, 97% hits; AID 1262;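 active means activation above a set limit carried over from the earlier primary STAT1 screen, cut at about 140% in these data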;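 further: simple ratio to median IFN-gamma plus DMSO wells so 0% means no light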
NFkB act: counter-screen for STAT1 activators: NF-kappaB activation. shares compounds with STAT1 act. HEK293T NF-kB luciferase reporter, TNF-alpha stimulated, luminescence; 100% = TNF-alpha with vehicle only. activation (% of control), % at 5.7 µM. 1,200 compounds, 43% hits. AID 1306;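 active means activation above the mean of solvent-only control wells plus 3 SD, set per campaign, cut at about 130% in these data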;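 further: TNF-alpha given at a submaximal dose yielding about 80% of full reporter signal; values are well signal over median control so 100% means no change and 0% no light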
STAT3 act STAT1c: counter-screen for STAT1 activators: human STAT3 activation | U3A cells STAT3-luciferase reporter, IL-6, luminescence; cells lack STAT1; 100 = IL-6 alone, no compound effect | shares compounds with STAT1 act | activation (% of control), % at 5.7 µM | 1,200 compounds, 46% hits;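 active means activation above the solvent-only control well mean plus 3 SD, set per plate batch, cut at about 110% in these data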;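 further: 0% = no luminescence and 100% = median IL-6 plus DMSO wells; higher means more STAT3 reporter activation so hits are non-selective activators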
Active calls of the source: *. Shown are actives, neighbours in structure and some others; about 5.1% of the full set was active somewhere.

Cc1cc(NC(=O)CN2C(=O)NC3(CCC(C)CC3)C2=O)no1 (centres undefined) was read as STAT1 act 100, STAT3 act 98, NF-kB neuron act 1.2, STAT3 blocker 0, APP 5'UTR act -4 and STAT1 inh 2.
For COc1ccc(C(CNC(=O)c2cncc(Br)c2)N(C)C)cc1 (centres undefined) the results were STAT1 act 99, STAT3 act 105, NF-kB neuron act 1.2, STAT3 blocker 4, APP 5'UTR act -3 and STAT1 inh -2.
For CC(=O)Nc1nc2ccc(-c3nc4ccccc4o3)cc2s1 the results were STAT1 act 167*, STAT3 act 93, NF-kB neuron act 5.5*, STAT3 blocker 12, APP 5'UTR act 41, STAT1 inh -73, STAT1 act conf 200*, NFkB act 135* and STAT3 act STAT1c 115*.
`O=C(CN(C(=O)CNC(=O)c1ccco1)c1ccc(Cl)c(Cl)c1)NC1CCCCC1` gave STAT1 act 104, STAT3 act 99, NF-kB neuron act 0.84, STAT3 blocker 10, APP 5'UTR act -9 and STAT1 inh -4.
For CC(C)NC(=S)N/N=C1\CCCc2ccccc21 the results were STAT1 act 106, STAT3 act 106, NF-kB neuron act 0.84, STAT3 blocker 1, APP 5'UTR act 8 and STAT1 inh -8.
O=C(CCCc1ccccc1)Nc1ccc2c(c1)OCCO2 was read as STAT1 act 151*, STAT3 act 76, NF-kB neuron act 8*, STAT3 blocker 32, APP 5'UTR act 203*, STAT1 inh -57, STAT1 act conf 162*, NFkB act 127 and STAT3 act STAT1c 119*.
Screening COCC(=O)Nc1ccc(OC)c(Cl)c1 returned STAT1 act 93, STAT3 act 99, NF-kB neuron act 1, STAT3 blocker 6, APP 5'UTR act -1 and STAT1 inh 5.
Screening Cc1cc(C)n(-c2nnc(NC34CC5CC(CC(C5)C3)C4)nn2)n1 returned STAT1 act 162*, STAT3 act 124, NF-kB neuron act 2.5, STAT3 blocker -25, APP 5'UTR act 134, STAT1 inh -70, STAT1 act conf 182*, NFkB act 145* and STAT3 act STAT1c 159*.
O=C(COc1ccc(Cl)cc1[N+](=O)[O-])NC1CCCCC1 was read as STAT1 act 160*, STAT3 act 88, STAT3 blocker 19, APP 5'UTR act 114, STAT1 inh -65, STAT1 act conf 167*, NFkB act 121 and STAT3 act STAT1c 111*.
`CC(=O)Nc1ccccc1OCc1nnc(-c2ccc(Cl)cc2)o1` gave STAT1 act 110, STAT3 act 92, NF-kB neuron act 1.3, STAT3 blocker 14, APP 5'UTR act 10 and STAT1 inh -12.
`COc1cccc(OCCSc2nnc3sc4ccccc4n23)c1` gave STAT1 act 103, STAT3 act 88, NF-kB neuron act 1.7, STAT3 blocker 14, APP 5'UTR act 3 and STAT1 inh -3.
`CCCCCCOc1ccc(/C(N)=N/O)cc1` gave STAT1 act 161*, STAT3 act 113, NF-kB neuron act 6.8*, STAT3 blocker -12, APP 5'UTR act 78, STAT1 inh -67, STAT1 act conf 157*, NFkB act 129 and STAT3 act STAT1c 121*.
For CCCC[n+]1c(-c2ccc(Cl)cc2Cl)csc1Nc1ccccc1 the results were STAT1 act 102, STAT3 act 107, NF-kB neuron act 0.66, STAT3 blocker -13, APP 5'UTR act -2 and STAT1 inh -2.
`COc1ccc(NC(=O)N/C=C/c2ccccc2)cc1` gave STAT1 act 156*, STAT3 act 95, NF-kB neuron act 1.2, STAT3 blocker 13, APP 5'UTR act 113, STAT1 inh -61, STAT1 act conf 168*, NFkB act 142* and STAT3 act STAT1c 105.
Screening O=C(CCc1ccccc1)Nc1cccc(NC(=O)CCc2ccccc2)c1 returned STAT1 act 96, STAT3 act 101, NF-kB neuron act 0.82, STAT3 blocker 5, APP 5'UTR act -12 and STAT1 inh 4.
`O=P(O)(CN1CCCCCC1)CN1CCCCCC1` gave STAT1 act 153*, STAT3 act 99, NF-kB neuron act 0.98, STAT3 blocker 7, APP 5'UTR act -3, STAT1 inh -58, STAT1 act conf 114, NFkB act 119 and STAT3 act STAT1c 109.
For Cc1cc(=O)oc2cc(OCC3CC(c4ccc(Cl)cc4)=NO3)ccc12 (centres undefined) the results were STAT1 act 103, STAT3 act 83, NF-kB neuron act 1, STAT3 blocker 23, APP 5'UTR act 3 and STAT1 inh -3.
CCOC(=O)Nc1ccc2c(C)cc(=O)oc2c1 was read as STAT1 act 110, STAT3 act 94, NF-kB neuron act 2.4, STAT3 blocker 10, APP 5'UTR act 37 and STAT1 inh -10.
Cc1ccn2c(c1)nc(=S)n2C(=O)c1ccco1 was read as STAT1 act 217*, STAT3 act 102, NF-kB neuron act 8.5*, STAT3 blocker 1, APP 5'UTR act 161*, STAT1 inh -129, STAT1 act conf 193*, NFkB act 152* and STAT3 act STAT1c 122*.
Cc1ccnc(NC(=O)c2sc3ccccc3c2Cl)c1 was read as STAT1 act 165*, STAT3 act 72, NF-kB neuron act 3.6*, STAT3 blocker 33, APP 5'UTR act 148*, STAT1 inh -73, STAT1 act conf 130*, NFkB act 59 and STAT3 act STAT1c 50.
Screening Cc1nc2ccc([N+](=O)[O-])cc2nc1C returned STAT1 act 100, STAT3 act 93, NF-kB neuron act 1.4, STAT3 blocker 12, APP 5'UTR act 5 and STAT1 inh -1.
